The record followed here is ChEMBL document CHEMBL4480400, “Development of an N-Acyl Amino Acid That Selectively Inhibits the Glycine Transporter 2 To Produce Analgesia in a Rat Model of Chronic Pain” (J Med Chem, 2019).

The nature of series [1]: Toxicity in Sprague-Dawley rat model of neuropathic pain assessed as induction of recumbent behaviour rat 30 mg/kg, ip administered as single dose measured up to 60 mins post injection. Type of series: organism-based. The following applies: in vivo, 1 h. The method in brief: (§1)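 Male Sprague-Dawley rats underwent chronic nerve constriction surgery, and neuropathic pain developed over 14 days. Rats were housed in groups of 4 and acclimatised to test chambers. Single ip injection of drug or vehicle (1% DMSO, 10% Solutol HS15 in 0.9% saline). Adverse behaviours were scored over the post-injection period alongside von Frey testing, with vehicle as comparison.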

Series [2] concerns the target T1, Sodium- and chloride-dependent glycine transporter 2 (Homo sapiens) (UniProt Q9Y345).
T1 sequence (whole entry): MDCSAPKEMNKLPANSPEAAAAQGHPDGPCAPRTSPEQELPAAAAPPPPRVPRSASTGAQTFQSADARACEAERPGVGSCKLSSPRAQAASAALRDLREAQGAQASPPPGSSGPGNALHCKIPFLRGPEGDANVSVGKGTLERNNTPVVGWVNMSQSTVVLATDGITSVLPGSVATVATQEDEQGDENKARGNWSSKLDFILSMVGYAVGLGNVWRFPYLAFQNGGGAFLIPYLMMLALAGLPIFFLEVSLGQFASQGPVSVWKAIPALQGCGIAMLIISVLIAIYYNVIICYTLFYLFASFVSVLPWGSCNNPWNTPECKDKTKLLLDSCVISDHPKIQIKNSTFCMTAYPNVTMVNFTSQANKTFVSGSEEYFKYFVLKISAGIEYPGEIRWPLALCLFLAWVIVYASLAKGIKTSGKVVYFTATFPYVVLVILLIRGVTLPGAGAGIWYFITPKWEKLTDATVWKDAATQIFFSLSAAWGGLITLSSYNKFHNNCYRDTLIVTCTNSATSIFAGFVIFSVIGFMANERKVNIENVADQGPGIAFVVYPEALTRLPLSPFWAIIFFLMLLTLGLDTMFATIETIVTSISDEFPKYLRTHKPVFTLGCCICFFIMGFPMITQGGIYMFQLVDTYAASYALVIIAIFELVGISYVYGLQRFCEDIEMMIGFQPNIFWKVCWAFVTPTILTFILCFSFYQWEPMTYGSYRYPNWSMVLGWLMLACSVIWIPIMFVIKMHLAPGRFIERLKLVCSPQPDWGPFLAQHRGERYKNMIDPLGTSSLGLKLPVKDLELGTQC
Kind of series: Inhibition of recombinant human GlyT2a expressed in Xenopus laevis oocytes assessed as reduction in channel current by two-electrode voltage clamp electrophysiology relative to control. Format: cell-based. For orientation: Two-electrode voltage clamp holds a large cell at a set potential and records current.

Series [3] can be described thus: Toxicity in Sprague-Dawley rat model of neuropathic pain assessed as induction of abdominal pain rat 30 mg/kg, ip administered as single dose measured up to 60 mins post injection. Type of series: organism-based. The following applies: in vivo, 1 h. Summed up: as §1
Another series has as its system Rattus norvegicus. Description: Analgesic activity in Sprague-Dawley rat model of neuropathic pain assessed as reduction in allodynia at 30 mg/kg, ip administered as single dose measured after 90 mins post injection. Type of series: functional, organism-based. Summed up: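 Male Sprague-Dawley rats were tested 14 days after nerve-constriction surgery. Mechanical paw withdrawal threshold was measured with von Frey filaments (0.4–15.1 g) by the up-down method, bounded at 0.2 and 15 g. Rats got a single ip injection with vehicle of 1% DMSO, 10% Solutol HS15 in 0.9% saline. Testing ran at 15–360 min post-injection with Bonferroni comparisons against vehicle.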

Series [4] has as its target T1, Sodium- and chloride-dependent glycine transporter 2 (Homo sapiens). Kind of series: Slow reversible inhibition of recombinant human GlyT2a expressed in Xenopus laevis oocytes assessed as recovery of transport current at IC50 followed by compound wash out followed by glycine re-application at 5 mins intervals throughout wash time course and measured after 30 mins by two-electrode voltage clamp electrophysiology. Format: cell-based. More on the design: scale not given: the % may be the effect or the level left.

Series [5] can be described thus: Toxicity in Sprague-Dawley rat model of neuropathic pain assessed as induction of writhing behaviour rat 30 mg/kg, ip administered as single dose measured up to 60 mins post injection. As to conditions: in vivo, 1 h. Type of series: organism-based. The method in brief:
as §1
Background: An intraperitoneal irritant provokes the stretching counted in writhing tests.

Series [6] deals with T1, Sodium- and chloride-dependent glycine transporter 2 (Homo sapiens). Description: Inhibition of recombinant human GlyT2a expressed in Xenopus laevis oocytes assessed as reduction in channel current at 10 nM by two-electrode voltage clamp electrophysiology. Type of series: cell-based. The method in brief: (§2)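 GlyT2-expressing oocytes under two-electrode voltage clamp at -60 mV. Glycine concentration responses were run first without inhibitor, then after 2 min pre-application of inhibitor (10 nM, 30 nM or 1 μM) in ND96, followed by increasing glycine. Plateau currents were normalised to each cell's Imax at 300 μM glycine without inhibitor. ANOVA was applied to EC50 and Imax.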

For series [7], the target named is T2, Sodium- and chloride-dependent glycine transporter 1 (Homo sapiens) (UniProt P48067).
T2 sequence (whole entry): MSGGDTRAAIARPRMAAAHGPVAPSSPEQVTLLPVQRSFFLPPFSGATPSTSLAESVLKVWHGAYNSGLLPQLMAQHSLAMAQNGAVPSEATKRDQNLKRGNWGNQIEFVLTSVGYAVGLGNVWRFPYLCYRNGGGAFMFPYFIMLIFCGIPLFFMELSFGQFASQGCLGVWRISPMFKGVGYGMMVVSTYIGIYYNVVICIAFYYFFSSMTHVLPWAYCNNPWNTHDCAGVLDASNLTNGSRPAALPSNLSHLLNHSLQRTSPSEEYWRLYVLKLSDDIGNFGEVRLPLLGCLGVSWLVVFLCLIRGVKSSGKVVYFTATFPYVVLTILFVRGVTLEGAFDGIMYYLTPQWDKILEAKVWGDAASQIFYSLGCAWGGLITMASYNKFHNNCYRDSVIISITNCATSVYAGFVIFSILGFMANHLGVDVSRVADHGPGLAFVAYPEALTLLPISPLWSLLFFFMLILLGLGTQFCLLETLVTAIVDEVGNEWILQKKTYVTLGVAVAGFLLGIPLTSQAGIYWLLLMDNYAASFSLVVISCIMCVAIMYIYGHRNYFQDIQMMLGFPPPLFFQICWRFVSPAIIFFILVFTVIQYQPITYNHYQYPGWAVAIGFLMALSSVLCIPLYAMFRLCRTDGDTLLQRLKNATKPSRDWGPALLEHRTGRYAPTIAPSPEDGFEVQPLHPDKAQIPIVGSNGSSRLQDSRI
Kind of series: Inhibition of recombinant human GlyT1b expressed in Xenopus laevis oocytes assessed as reduction in [3H]glycine uptake at 0.1 to 1 uM pretreated for 2 mins followed by [3H]glycine addition and measured after 30 mins by scintillation counting method. Format: cell-based.

A further series has as its system GlyT2 (Homo sapiens). Description: Inhibition of recombinant human GlyT2a expressed in expressed in Xenopus laevis oocytes assessed as reduction in [3H]glycine uptake at 0.1 to 1 uM pretreated for 2 mins followed by [3H]glycine addition and measured after 30 mins by scintillation counting method.
Series [8] can be described thus: Degradation half life in rat plasma at 1000 ng/ml by LC-MS/MS analysis. Type of series: ADME, cell-free. Summed up:
(§3)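 Pooled human plasma (3 donors) or pooled male Sprague-Dawley rat plasma, thawed at 37°C. Spiked to a nominal 1000 ng/mL final (0.2% DMSO, 0.4% acetonitrile final) and incubated at 37°C. Aliquots were snap-frozen at time points over 4 h (n=3 per time point). Quantified by LC-MS against a same-species blank-plasma calibration with a leucine enkephalin internal standard.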

Series [9] concerns the target T3, Sodium- and chloride-dependent glycine transporter 2 (Homo sapiens, UniProt Q9Y345).
T3 sequence (Q9Y345 whole entry): T1 sequence (whole entry)
Kind of series: Inhibition of recombinant human GlyT2a expressed in Xenopus laevis oocytes assessed as reduction in channel current by two-electrode voltage clamp electrophysiology. Format: cell-based.

For series [10], the target named is T1, Sodium- and chloride-dependent glycine transporter 2 (Homo sapiens). Kind of series: Inhibition of recombinant human GlyT2a expressed in Xenopus laevis oocytes assessed as reduction in channel current at 1 uM by two-electrode voltage clamp electrophysiology. Format: cell-based. The method in brief: as §2
Series [11] shares this target. Description: Inhibition of recombinant human GlyT2a expressed in Xenopus laevis oocytes assessed as reduction in channel current at 30 nM by two-electrode voltage clamp electrophysiology. Type of series: cell-based. The method in brief:
as §2

Series [12] in a line: Drug degradation in human plasma at 1000 ng/ml measured over 240 mins by LC-MS/MS analysis. Format: ADME, cell-free. The following applies: read-out: Drug degradation. The method in brief:
as §3

In series [13] the target is T4, Sodium- and chloride-dependent glycine transporter 1 (Homo sapiens, UniProt P48067).
T4 sequence (P48067 whole entry): T2 sequence (whole entry)
Description: Inhibition of recombinant human GlyT1b expressed in Xenopus laevis oocytes assessed as reduction in channel current by two-electrode voltage clamp electrophysiology. Type of series: cell-based.

The nature of series [14]: Drug degradation in human liver microsomes at 1 uM measured over 60 mins by LC-MS/MS analysis. As to conditions: read-out: Drug degradation. Format: ADME, Microsome. The method in brief: (§4)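 Human or rat liver microsomes (0.4 mg/mL protein final) in 0.1 M phosphate buffer pH 7.4 with 1 μM compound at 37°C. Reaction started with an NADPH-regenerating system plus MgCl2. Samples were quenched with ice-cold acetonitrile at time points over 60 min. Remaining parent was measured by LC-MS, and the first-order depletion rate constant came from an exponential decay fit.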

A short description of series [15]: Degradation half life in rat liver microsomes at 1 uM by LC-MS/MS analysis. Format: ADME, Microsome. Summed up: as §4
(In general: Microsomes from liver hold many membrane-bound enzymes, among them those of drug oxidation.)

Each structure is given as a SMILES string. Active and inactive are the calls of the source.

In the case of `COc1cc(C(=O)NCC2(N(C)C)CCCC2)cc(OC)c1OCc1ccccc1`, the Activity result in series [1] is “Toxic”; in series [3] it was “Toxic”; in series [4], 35%; in series [5], “Toxic”. For the same compound, in [2], the Imax was found to be 93%. Moreover, in the series with Rattus norvegicus, the result was Active.

`CCCCCCCC/C=C\CCCCCCCC(=O)N[C@@H](CCCCN)C(=O)O.Cl`: the Imax was found to be 82.8% in series [6], 86.8% in [2], 30.2% in series [10] and 62.4% in series [11]. Further, the inhibition entry in [7] was “inactive”. The inhibition entry in the series with GlyT2 (Homo sapiens) is “Active”. For the same compound, the t1/2 in series [8] turned out to be 1.43 h; in [15] it was 0.9 h. In addition, the IC50 in series [9] is 0.0255 µM; in series [13], more than 3 µM. Moreover, the metabolised at 4 h, 1000 ng/ml in series [12] was less than 15%. Besides, the metabolised at 1 h, 1 µM in series [14] is less than 15%.

As usually defined, the IC50 is the point on the concentration scale where inhibition reaches its midpoint.
